The list is not random: actives were taken first. Their share in the collection is about 1.3%.
NR2E3 ag-1 = agonists of human NR2E3 nuclear receptor; Q9Y5X4; CHO-S Gal4-NCOR/VP16-NR2E3 two-hybrid, luciferase; inhibition of corepressor binding, % at 3.98 µM; hit rate 0.35% among 360,000; AID 602229;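 active means inhibition above the mean of all tested compounds plus 3 SD, cut at about 70% in these data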;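 further: 0% = DMSO with NR2E3 transfected cells and 100% = cells lacking NR2E3 construct; higher means lower luciferase signal from less NR2E3 corepressor binding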
Furin inhibitor = inhibitors of human furin; P09958; purified furin, fluorogenic substrate cleavage; inhibition, % at 20 µM or 30 µM; hit rate 0.061% among 220,000; AID 463115; in the data active means inhibition above about 25%
Target sequence (P09958 108-714 limits assumed): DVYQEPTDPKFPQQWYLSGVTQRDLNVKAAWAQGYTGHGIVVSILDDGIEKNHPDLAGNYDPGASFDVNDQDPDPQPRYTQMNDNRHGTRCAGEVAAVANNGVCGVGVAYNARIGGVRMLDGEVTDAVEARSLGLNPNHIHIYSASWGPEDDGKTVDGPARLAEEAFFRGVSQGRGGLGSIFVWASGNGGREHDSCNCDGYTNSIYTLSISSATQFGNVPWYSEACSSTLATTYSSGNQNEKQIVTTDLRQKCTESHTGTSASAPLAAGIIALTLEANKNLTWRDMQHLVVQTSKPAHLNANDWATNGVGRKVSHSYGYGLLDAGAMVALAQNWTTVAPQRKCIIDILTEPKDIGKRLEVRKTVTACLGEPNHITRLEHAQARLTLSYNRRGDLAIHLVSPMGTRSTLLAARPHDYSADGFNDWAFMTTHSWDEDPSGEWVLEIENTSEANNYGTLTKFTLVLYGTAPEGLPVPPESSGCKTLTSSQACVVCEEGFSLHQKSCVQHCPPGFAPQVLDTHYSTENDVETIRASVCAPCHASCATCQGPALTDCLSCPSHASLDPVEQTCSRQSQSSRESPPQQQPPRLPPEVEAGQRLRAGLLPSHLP
GASC-1 inh = blocks human GASC-1 demethylase activity; Q9H3R0; GST-JMJD2C(1-420) H3K9me3 demethylation, DELFIA europium; inhibition, % at 2.35 µM; hit rate 0.069% among 330,000; AID 2099;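 active means more than half of a compound's replicate wells show inhibition beyond 50%, single wells judged on their own value; inconclusive means some, but no more than half, of replicates pass 50% inhibition; inactive means no replicate passes 50% inhibition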;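 further: signal counts dimethyl H3K9 product captured on neutravidin plate; 0% = median of DMSO wells and 100% = 0.3 times that DMSO median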
EP2 mod = EP2 receptor (human) modulation. EP2-expressing cells, cAMP HTRF FRET, PGE2 co-stimulation. induction, % at 25 µM. hit rate 0.83% among 260,000;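 active means compounds whose cAMP rise, as percent of the full-agonist control response, exceeds 60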;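 further: rat C6 glioma line stably carrying human EP2 under a CMV promoter; the protocol text gives 20 µM as final concentration; 100% = response of wells given 1 µM PGE2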
NR2E3 ag-2 = activates human photoreceptor nuclear receptor NR2E3. Q9Y5X4. GST-NR2E3/biotin-RetCOR TR-FRET, 1536-well. inhibition of corepressor binding, % at 4.78 µM. hit rate 0.12% among 320,000. AID 2300;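 active means percent inhibition above the cutoff of mean plus 3 SD of all tested compounds, set per screening campaign, cut at about 20% in these data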;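 further: 0% = DMSO wells and 100% = biotin wells as full block of FRET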
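Material – GST-tagged NR2E3 plus biotinylated RetCOR corepressor · Quantity – NR2E3 fusion 1.35 nM · Times – 5 h incubation at 4 °C · Medium – pH 7.5 Tris-based buffer · Technique – TR-FRET, Eu(K)-anti-GST donor, streptavidin-D2 acceptor, ex 340, em 617/671 nm · Benchmarks – high control biotin, low control 0.6% DMSO · Format – 1536-well plates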
PGE2 EP2 inh = blocks the human prostaglandin E2 receptor EP2 | P43116 | hit rate 0.52% among 260,000 | C6 glioma cells expressing human EP2, cAMP TR-FRET; cells stimulated with saturating PGE2 | inhibition, % at 25 µM;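 active means percent inhibition above 40 after rounding to a whole number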;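 further: rat C6 glioma host cells with rolipram phosphodiesterase inhibitor present; the protocol text gives 20 µM as final concentration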
NR2E3 ag conf = NR2E3 agonism confirmed in two-hybrid assay; inhibition, % at 3.98 µM; shares compounds with NR2E3 ag-1; CHO-S mammalian two-hybrid NR2E3-NCOR, luciferase luminescence; hit rate 51% among 2,300;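 active means average inhibition above a cutoff equal to the mean inhibition of all tested compounds plus one SD, cut at about 70% in these data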;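 further: 0% = DMSO in NR2E3 cells and 100% = DMSO in cells lacking NR2E3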
GAL4-VP16 luc = reduces GAL4-VP16 reporter signal in NR2E3 counterscreen. shares compounds with NR2E3 ag-1. hit rate 29% among 2,300. AID 624379. CHO-S GAL4-VP16 luciferase reporter, luminescence. inhibition, % at 3.98 µM;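 active means mean inhibition above a cutoff equal to the average over all tested compounds plus one standard deviation, cut at about 70% in these data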;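 further: luciferase from a UAS reporter driven by GAL4-VP16 transactivation; 0% = DMSO with VP16-transfected cells and 100% = DMSO with cells lacking VP16; higher means less reporter light so more repression of VP16 activity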
* = called active by the depositor; ? = inconclusive; / = not tested or not shown.

SMILES	NR2E3 ag-1	Furin inhibitor	GASC-1 inh	EP2 mod	NR2E3 ag-2	PGE2 EP2 inh	NR2E3 ag conf	GAL4-VP16 luc
O=C(NCc1ccccc1Cl)c1cc(C(=O)C2CC2)c[nH]1	51	/	6	/	1	/	41	27
CCN1CCN(C(c2ccccc2)c2nnnn2C(C)(C)CC)CC1 (stereo unspecified)	/	/	/	-1	/	10	/	/
NC(=O)CC(NC(=O)Cc1ccc(Cl)cc1)c1ccc(NC2CC3CCC2C3)c([N+](=O)[O-])c1 (stereo unspecified)	98*	/	-1	/	3	/	-21	-7
CCC1CCCCN1C(=O)Cn1nc(-c2ccc(C)o2)cc(N)c1=O (stereo unspecified)	/	/	/	-61	/	4	/	/
COc1ccc2oc(=O)c(C(=O)NC3CCCC3)cc2c1	/	/	/	-36	/	4	/	/
Cn1c(N2CCC(C(=O)NCCc3cccc(F)c3)CC2)nc2ccccc21	/	/	/	-87	/	4	/	/
NC(=O)c1ccc(N2CCN(S(=O)(=O)c3cccs3)CC2)c([N+](=O)[O-])c1	82*	/	8	/	/	/	95*	78*
Cc1ccc(O)c(Cc2cc(C)cc(Cc3cc(C)ccc3O)c2O)c1	-28	/	/	/	/	/	/	/
COc1ccc(C)cc1NC(=O)CSc1nc2scc(C)c2c(=O)[nH]1	84*	/	-11	/	0	/	44	23
COCc1cc(=O)n2[nH]c(C)c(-c3ccc(Cl)cc3)c2n1	51	/	/	/	/	/	42	35
COc1cccc2c1C(=O)c1c(O)c3c(c(O)c1C2=O)CC(O)(C(=O)CO)CC3OC1CC(N(C)C)C(O)C(C)O1 (stereo unspecified)	101*	/	/	/	/	/	99*	94*
Cc1cc(N2CCN(C/C=C/c3ccccc3)CC2)n2ncnc2n1	49	-8	-1	-13	3	13	34	51
O=C(C(=Cc1ccccc1)CN1CCCCC1)c1ccccc1	93*	/	/	/	/	/	101*	47
CC1(C(=O)Nc2ccc3[nH]ncc3c2)CCN1C(=O)Cc1ccc(-c2ccccc2)cc1 (stereo unspecified)	53	/	/	/	/	/	78*	65
Cc1ccc(NC(=O)Cn2cc(C(=O)C3CC3)c3ccccc32)c(C)c1	13	/	-15	11	2	8	/	/
CCOC(=O)N1CCN(C(=O)c2ccc(NS(=O)(=O)c3ccc(C)cc3)cc2)CC1	8	/	4	/	3	/	/	/
O=c1c2ccccc2sn1-c1ccc(Cl)cc1	55	/	/	/	/	/	-47	-122
CCc1nn(CC(=O)N(CC)CC)c(=O)c2cc3oc(C)cc3n12	/	/	/	-35	/	7	/	/
C=C(C)C1Cc2c(C)nn(-c3cccc4ccccc34)c2C1 (stereo unspecified)	-3	-15	9	60	-2	4	/	/
Cc1nn(C)c(C)c1/C=C/C(=O)c1ccc(Cl)cc1Cl	76*	-1	-5	-61	3	5	100*	85*
Cc1ccc(NC(=O)C(C)c2cccc(C(=O)c3ccccc3)c2)cc1O (stereo unspecified)	65	-23	-4	-59	1	12	95*	80*
COc1cccc(CC(=O)N2CCC[C@@H](Cn3nc(-c4cccs4)ccc3=O)C2)c1	/	/	/	-23	/	2	/	/
Cc1ccc(CN2CC(C(=O)Nc3ncc(C)s3)CC2=O)cc1 (stereo unspecified)	83*	/	/	/	/	/	83*	17
O=c1[nH]nnc2c1ncn2C1OC(CO)C(O)C1O (stereo unspecified)	68	/	/	/	/	/	59	50
COc1cccc(N2CCN(CC(=O)Nc3cccc4ccccc34)CC2)c1	/	/	/	-61	/	12	/	/
SMILES	NR2E3 ag-1	Furin inhibitor	GASC-1 inh	EP2 mod	NR2E3 ag-2	PGE2 EP2 inh	NR2E3 ag conf	GAL4-VP16 luc
Cc1cc(=O)oc2cc(OC(C)C(=O)Nc3cccc(C(F)(F)F)c3)ccc12 (stereo unspecified)	/	/	/	-55	/	12	/	/
COCCNC(=S)N/N=C(\C)c1ccccc1O	66	-15	14	-2	0	8	-73	-50
CCOc1ccc(S(=O)(=O)NCc2ccncc2)cc1	92*	-25	4	-6	2	6	95*	90*
O=C(COc1ccccc1-c1ccccc1)NN=C1CCCC1	50	-34	/	7	0	4	4	-7
Cc1cc(-c2cc(N)c(=O)n(CC(=O)NCC3CCCCC3)n2)c(C)o1	/	/	/	-41	/	1	/	/
Cn1nc(C(F)(F)F)c(/C=N/OC(=O)c2ccccc2)c1SCc1ccccc1Cl	65	-14	2	30	-5	2	71*	70
CCCCN(CCCC)S(=O)(=O)c1ccc(NS(=O)(=O)c2ccc(NC(C)=O)cc2)cc1	-10	-5	7	10	0	11	/	/
O=C(CSc1nnc2ncccn12)Nc1nccs1	/	/	/	4	/	8	/	/
Cc1ccc(S(=O)(=O)Nc2nc3ccccc3nc2NCc2ccco2)cc1C	49	-21	0	27	0	/	22	21
O=c1c2c(-c3cccs3)csc2ncn1-c1ccc(Br)cc1	-8	-8	-5	22	-1	4	/	/
Cc1ccc(-c2cc(C(F)F)n3ncc(C(=O)N4CCCCCC4)c3n2)cc1	/	/	/	-54	/	9	/	/
CC(=O)c1c(C)[nH]c(C(=O)Nc2nc(-c3ccc(-c4ccccc4)cc3)cs2)c1C	-31	-4	14	-51	-1	15	/	/
O=C(c1cccnc1)C1CCN(C(=O)Cc2ccccc2F)CC1	/	/	/	-9	/	/	/	/
O=S(=O)(c1cccc(NC(=S)N2CCN(c3ccc(F)cc3)CC2)c1)C(F)F	22	-22	-4	2	2	9	/	/
Nc1nc2c(nnn2C2CC(O)C(CO)O2)c(=O)[nH]1 (stereo unspecified)	65	/	/	/	/	/	-2	17
COc1ccc(OC)c(CC(=O)NCc2nc(-c3cccnc3)n[nH]2)c1	/	/	/	1	/	7	/	/
Cc1ccc([C@H]2C(C(=O)O)=CC[C@@H](c3ccc(C(C)C)cc3)N2S(=O)(=O)c2ccc(C)cc2)cc1	92*	/	8	/	/	/	51	36
COc1ccc(-c2csc(NC(=O)Cc3cc(OC)c(OC)c(OC)c3)n2)cc1OC	48	/	21	/	-2	/	10	44
c1ccc(CNc2ncnc3sccc23)cc1	91*	/	14	/	-3	/	80*	53
Cn1c(=O)c2[nH]c(CCS)nc2n(C)c1=O	/	/	/	28	/	13	/	/
CCOC(=O)C(=O)NNc1ccc(F)cc1	65	-25	-3	-3	0	6	12	-4
Cc1cc(=O)[nH]c(SCc2ccc(Cl)cc2Cl)n1	21	/	0	/	-2	/	/	/
Cc1cc(C)c2c(N)c(C(=O)N3CCCCC3C)sc2n1 (stereo unspecified)	/	/	/	-25	/	10	/	/

From PubChem BioAssay
